Activity calls are given as the source filed them. No cut-off for these calls is given here.
Legend:
[1] = tested on: A-375; test: Inhibition of colony formation in human A-375 cells at 250 to 500 nM measured after 7 days by crystal violet staining based colony formation assay; format: functional, cell-based; conditions: dose 250-500 nM, time 7.0 day
Outline: (§1)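 Colony formation (long-term growth) assay in A375 and B16F10 cells under continuous compound exposure for 7 days, then clonogenic growth quantified. Mean ± SD, n = 3; Student's t-test.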

[2] = tested on: B16-F10; test: Cytotoxicity against mouse B16F10 cells assessed as reduction in cell viability after 72 hrs by MTT assay; format: functional, cell-based; conditions: B16-F10, 72 h
Outline: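 Cells exposed to compound for 72 h and viability read by MTT; IC50 from three independent experiments.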

[3] = target: T1, Protein cereblon/Cyclin-dependent kinase 4 (Mus musculus) (UniProt P30285+Q8C7D2); test: Protac activity at CRBN/CDK4 in mouse B16F10 cells assessed as induction of CDK4 protein degradation after 12 hrs by Western blot analysis; format: cell-based; conditions: B16-F10, dose 62.5-1000 nM
Outline: (§2)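 B16F10 and A375 cells treated with DMSO or serial dilutions of compound for 12 h (concentration series), or for the indicated times (time course). CDK2, CDK4 and CDK6 protein levels determined by western blot.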

[4] = Cmax in Sprague-Dawley rat at 200 mg/kg, po; format: ADME, organism-based; set-up: route oral, dose 200 mg/kg; conditions: in vivo
Outline: (§3)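 Single oral dose of 200 mg/Kg to SD rats (n = 3). Prodrug and released active degrader quantified in plasma over 0–12 h; Cmax, Tmax and AUC0-12 derived by non-compartmental model.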

[5] = tested on: A-375; test: Induction of apoptosis in human A-375 cells assessed as necrotic cells at 250 nM incubated for 48 hrs by Annexin V-FITC/PI staining based flow cytometry (reference value: 0.602%); format: functional
[6] = tested on: B16-F10; test: Induction of apoptosis in mouse B16F10 cells assessed as late apoptotic cells at 500 nM incubated for 48 hrs by Annexin V-FITC/PI staining based flow cytometry (reference value: 0.551%); format: functional
[7] = tested on: B16-F10; test: Induction of apoptosis in mouse B16F10 cells assessed as increase in P-53 level upto 1000 nM incubated for 48 hrs by Western blot analysis; format: functional, cell-based; conditions: dose nM <=1000, time 48.0 hrs
Outline: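 A375 and B16F10 cells incubated with compound for 48 h. Cleaved caspase-3, cleaved PARP, total P53, Bcl-2 and Bax measured by western blot.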

[8] = target: T1, Protein cereblon/Cyclin-dependent kinase 4 (Mus musculus); test: Protac activity at CRBN/CDK4 in mouse B16F10 cells assessed as induction of CDK4 protein degradation at 500 nM by Western blot analysis; format: cell-based; conditions: B16-F10, time hrs <=12, TDE = time-dependent effect; outline: as §2
[9] = target: T2, Protein cereblon/Cyclin-dependent kinase 2 (Mus musculus) (UniProt P97377+Q8C7D2); test: Protac activity at CRBN/CDK2 in mouse B16F10 cells assessed as induction of CDK2 protein degradation at 100 nM for 6 hrsin presence of Ribociclib by Western blot analysis; format: cell-based; conditions: B16-F10, time 6.0 hrs
[10] = AUC (0 to 12 hrs) in Sprague-Dawley rat at 200 mg/kg, po; format: ADME, organism-based; set-up: time < 12 hr, route oral, dose 200 mg/kg; conditions: in vivo; outline: as §3
[11] = tested on: A-375; test: Induction of cell cycle arrest in human A-375 cells assessed as accumulation at G1 phase at 500 uM incubated for 48 hrs by propidium iodide staining based flow cytometry (reference value: 58.26%); format: functional
Outline: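 Tumor cells incubated 48 h in complete medium with compound or DMSO at various concentrations, stained with propidium iodide, and DNA content read by flow cytometry. G0/G1, S and G2/M fractions reported; mean ± SD, n = 3, Student's t-test.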

[12] = tested on: B16-F10; test: Induction of apoptosis in mouse B16F10 cells assessed as early apoptotic cells at 125 nM incubated for 48 hrs by Annexin V-FITC/PI staining based flow cytometry (reference value: 3.52%); format: functional
[13] = target: T3, Protein cereblon/Cyclin-dependent kinase 6 (Mus musculus) (UniProt Q8C7D2+Q64261); test: Protac activity at CRBN/CDK6 in mouse B16F10 cells assessed as induction of CDK6 protein degradation after 12 hrs by Western blot analysis; format: cell-based; conditions: B16-F10, dose 62.5-1000 nM; outline: as §2
[14] = AUC (0 to 12 hrs) in Sprague-Dawley rat at 10 mg/kg, iv; format: ADME, organism-based; set-up: time < 12 hr, route intravenous, dose 10 mg/kg; conditions: in vivo
[15] = tested on: B16-F10; test: Induction of apoptosis in mouse B16F10 cells assessed as early apoptotic cells at 250 nM incubated for 48 hrs by Annexin V-FITC/PI staining based flow cytometry (reference value: 3.52%); format: functional
[16] = tested on: B16-F10; test: Inhibition of colony formation in mouse B16F10 cells at 50 to 100 nM measured after 7 days by crystal violet staining based colony formation assay; format: functional, cell-based; conditions: dose 50-100 nM, time 7.0 day; outline: as §1
[17] = tested on: B16-F10; test: Induction of cell cycle arrest in mouse B16-F10 cells assessed as accumulation at G1 phase at 25 uM incubated for 48 hrs by propidium iodide staining based flow cytometry (reference value: 52.59%); format: functional
[18] = tested on: B16-F10; test: Induction of apoptosis in mouse B16F10 cells assessed as late apoptotic cells at 125 nM incubated for 48 hrs by Annexin V-FITC/PI staining based flow cytometry (reference value: 0.551%); format: functional
[19] = target: T2, Protein cereblon/Cyclin-dependent kinase 2 (Mus musculus); test: Protac activity at CRBN/CDK2 in mouse B16F10 cells assessed as induction of CDK2 protein degradation after 12 hrs by Western blot analysis; format: cell-based; conditions: B16-F10, dose 62.5-1000 nM; outline: as §2
[20] = target: T3, Protein cereblon/Cyclin-dependent kinase 6 (Mus musculus); test: Protac activity at CRBN/CDK6 in mouse B16F10 cells assessed as induction of CDK6 protein degradation at 100 nM for 6 hrs in presence of proteasome inhibitor MG132 by Western blot analysis; format: cell-based; conditions: B16-F10
Outline: (§4)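 B16F10 cells pre-treated 2 h with DMSO, pomalidomide (10 μM), MG132 (20 μM) or a parent CDK ligand, then exposed to 100 nM degrader for 6 h. CDK2/4/6 protein levels read by western blot.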

[21] = tested on: A-375; test: Induction of apoptosis in human A-375 cells assessed as late apoptotic cells at 500 nM incubated for 48 hrs by Annexin V-FITC/PI staining based flow cytometry (reference value: 3.28%); format: functional
[22] = tested on: B16-F10; test: Induction of apoptosis in mouse B16F10 cells assessed as viable cells at 125 nM incubated for 48 hrs by Annexin V-FITC/PI staining based flow cytometry (reference value: 95.9%); format: functional; conditions: read-out: Activity
[23] = target: T1, Protein cereblon/Cyclin-dependent kinase 4 (Mus musculus); test: Protac activity at CRBN/CDK4 in mouse B16F10 cells assessed as induction of CDK4 protein degradation at 100 nM for 6 hrsin presence of methyl 6-(7-cyclopentyl-6-(dimethylcarbamoyl)-7H-pyrrolo[2,3-d]pyrimidin-2-ylamino)nicotinate by Western blot analysis; format: cell-based; conditions: B16-F10, time 6.0 hrs; outline: as §4
[24] = tested on: A-375; test: Induction of apoptosis in human A-375 cells assessed as early apoptotic cells at 1000 nM incubated for 48 hrs by Annexin V-FITC/PI staining based flow cytometry (reference value: 2.82%); format: functional
[25] = tested on: A-375; test: Induction of apoptosis in human A-375 cells assessed as viable cells at 1000 nM incubated for 48 hrs by Annexin V-FITC/PI staining based flow cytometry (reference value: 93.3%); format: functional; conditions: read-out: Activity
[26] = target: T3, Protein cereblon/Cyclin-dependent kinase 6 (Mus musculus); test: Protac activity at CRBN/CDK6 in mouse B16F10 cells assessed as induction of CDK6 protein degradation at 100 nM for 6 hrsin presence of Ribociclib by Western blot analysis; format: cell-based; conditions: B16-F10, time 6.0 hrs
[27] = tested on: B16-F10; test: Induction of apoptosis in mouse B16F10 cells assessed as necrotic cells at 125 nM incubated for 48 hrs by Annexin V-FITC/PI staining based flow cytometry (reference value: 0.21%); format: functional

T3 sequence (Q64261 whole entry, looked up): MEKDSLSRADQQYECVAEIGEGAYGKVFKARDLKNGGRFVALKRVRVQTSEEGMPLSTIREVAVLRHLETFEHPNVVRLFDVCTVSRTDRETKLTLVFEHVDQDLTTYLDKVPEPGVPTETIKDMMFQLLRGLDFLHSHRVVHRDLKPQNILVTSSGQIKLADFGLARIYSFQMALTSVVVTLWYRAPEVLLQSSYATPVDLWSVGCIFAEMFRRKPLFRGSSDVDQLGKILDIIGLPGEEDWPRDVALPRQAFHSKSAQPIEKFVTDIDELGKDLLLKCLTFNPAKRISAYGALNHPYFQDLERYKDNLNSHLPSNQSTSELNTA
T3 sequence (Q8C7D2 whole entry, looked up): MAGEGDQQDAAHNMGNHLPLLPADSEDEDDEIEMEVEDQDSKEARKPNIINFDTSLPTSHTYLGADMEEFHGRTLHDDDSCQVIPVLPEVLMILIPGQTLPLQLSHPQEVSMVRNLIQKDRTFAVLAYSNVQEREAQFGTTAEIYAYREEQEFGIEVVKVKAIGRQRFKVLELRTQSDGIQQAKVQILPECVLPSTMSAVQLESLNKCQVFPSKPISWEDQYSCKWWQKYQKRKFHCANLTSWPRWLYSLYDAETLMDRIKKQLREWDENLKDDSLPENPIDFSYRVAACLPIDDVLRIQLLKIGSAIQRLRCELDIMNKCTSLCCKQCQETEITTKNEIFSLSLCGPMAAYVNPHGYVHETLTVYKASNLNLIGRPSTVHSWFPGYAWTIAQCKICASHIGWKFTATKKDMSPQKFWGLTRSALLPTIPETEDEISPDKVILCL
T1 sequence (P30285 whole entry, looked up): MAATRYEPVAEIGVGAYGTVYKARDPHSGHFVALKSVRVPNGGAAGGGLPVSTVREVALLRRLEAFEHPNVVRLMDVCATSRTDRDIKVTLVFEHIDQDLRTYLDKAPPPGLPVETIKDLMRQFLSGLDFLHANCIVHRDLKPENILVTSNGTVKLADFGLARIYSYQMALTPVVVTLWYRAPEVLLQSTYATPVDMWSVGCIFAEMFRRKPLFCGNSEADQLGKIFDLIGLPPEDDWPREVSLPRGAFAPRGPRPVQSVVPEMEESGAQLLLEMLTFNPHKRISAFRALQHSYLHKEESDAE
T1 sequence (Q8C7D2 whole entry, looked up): as the sequence (Q8C7D2 whole entry, looked up) above
T2 sequence (Q8C7D2 whole entry, looked up, other chains not shown): as the sequence (Q8C7D2 whole entry, looked up) above

- Activity [3]: Dose-dependent effect
- Cmax [4]: 692 µg/mL
- Activity [8]: Tde
- Activity [9]: Active
- AUC [10]: 823 µg·h/mL
- Activity [13]: Dose-dependent effect
- AUC [14]: 161 µg·h/mL
- Activity [19]: Dose-dependent effect
- Activity [20]: inactive
- Activity [23]: inactive
- Activity [26]: inactive
SMILES: CN(C)C(=O)c1cc2cnc(Nc3ccc(C(=O)NCCCCCCNc4cccc5c4C(=O)N(C4CCC(=O)NC4=O)C5=O)cc3)nc2n1C1CCCC1 (configuration not stated)
- inhibition [1]: Active
- IC50 [2]: 97.6 nM
- Activity [5]: 0.144%
- Activity [6]: 1.63%
- Activity [7]: Active
- Activity [11]: 73.45%
- Activity [12]: 7.15%
- Activity [15]: 70.3%
- inhibition [16]: Active
- Activity [17]: 49.67%
- Activity [18]: 6.5%
- Activity [21]: 5.1%
- viability at 0.125 µM [22]: 86.1%
- Activity [24]: 29.3%
- viability at 1 µM [25]: 55.2%
- Activity [27]: 0.289%

Source: ChEMBL document CHEMBL4732105, “First orally bioavailable prodrug of proteolysis targeting chimera (PROTAC) degrades cyclin-dependent kinases 2/4/6 in vivo” (Eur J Med Chem, 2021)
